From ChEMBL document CHEMBL1147097, “Trioxaquines are new antimalarial agents active on all erythrocytic forms, including gametocytes” (Antimicrob Agents Chemother, 2007)
Calls of active or inactive are those of the source.

Key:
Plasmodium falciparum [1] = assay: Antimalarial activity against chloroquine-sensitive Plasmodium falciparum F32; format: functional, organism-based
Outline: (§1)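 Asexual P. falciparum grown in culture at 37°C under 5% CO2 and exposed to drug dilutions for 48 h. Growth inhibition measured by radioactive micromethod. IC50 read graphically from concentration vs % growth inhibition; mean of at least three independent experiments.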

Plasmodium falciparum [2] = assay: Antimalarial activity against chloroquine-resistant Plasmodium falciparum FcB1; format: functional, organism-based; outline: as §1
Plasmodium falciparum [3] = assay: Antimalarial activity against chloroquine-resistant Plasmodium falciparum FcM29; format: functional, organism-based; outline: as §1
[4] = tested on: Plasmodium vinckei petteri; assay: Antimalarial activity against Plasmodium vinckei petteri infected intraperitoneally dosed Swiss Albino mice (Mus musculus); format: functional; conditions: for ED50 / ED90: Plasmodium vinckei, ip; for ED50: read-out: ED50; for ED90: read-out: ED90
Outline: (§2)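 Four-day suppressive test: groups of five female Swiss albino mice infected i.p. on day 0 with 2 × 10^7 parasitized red cells, then dosed once daily for 4 days (i.p., p.o. or s.c.; DMSO vehicle, chloroquine in 0.9% NaCl). Parasitemia read on day 4 vs untreated controls; ED50/ED90 as % growth inhibition; CD50/CD90 = cure (no parasites at 60 days).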

[5] = tested on: Plasmodium vinckei petteri; assay: Antimalarial activity against Plasmodium vinckei petteri infected orally dosed Swiss Albino mice (Mus musculus); format: functional; conditions: for ED50 / ED90: Plasmodium vinckei, po; outline: as §2
[6] = tested on: Plasmodium vinckei petteri; assay: Antimalarial activity against Plasmodium vinckei petteri infected subcutaneously dosed Swiss Albino mice (Mus musculus); format: functional; conditions: for ED50 / ED90: Plasmodium vinckei, sc; outline: as §2
Mus musculus [7] = assay: Toxicity against intraperitoneally dosed Swiss mouse; format: organism-based; conditions: in vivo, ip
Outline: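 Acute toxicity: noninfected Swiss mice (two to five per dose) given a single i.p. injection. LD50 is the dose killing 50% of mice within 60 days.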

Mus musculus [8] = assay: Toxicity against Plasmodium vinckei petteri infected mice (Mus musculus) at 50 mg/kg, perorally after 4 days; format: organism-based; design: dose 50 mg/kg, route oral; conditions: in vivo, po, 96 h
Outline: (§3)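 Subacute toxicity: P. vinckei petteri-infected mice dosed on four consecutive days (day 0–3) at 10, 25 or 50 mg/kg/day p.o., i.p. or s.c. Five mice per dose and route.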

Mus musculus [9] = assay: Toxicity against Plasmodium vinckei petteri infected mice (Mus musculus) at 25 mg/kg, intraperitoneally after 4 days; format: organism-based; design: dose 25 mg/kg, route intraperitoneal; conditions: in vivo, ip, 96 h; outline: as §3
Mus musculus [10] = assay: Toxicity against Swiss mouse at 100 mg/kg, po after 4 days; format: organism-based; design: dose 100 mg/kg, route oral; conditions: in vivo, 96 h
Outline: (§4)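 Healthy Swiss mice given 100, 200 or 400 mg/kg/day p.o. by gavage for four consecutive days; two to four mice per dose, two experiments. One mouse killed per dose on days 5, 30 and 60. Organs examined against NaCl- or DMSO-treated controls, with H&E sections of stomach.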

Mus musculus [11] = assay: Toxicity against Swiss mouse at 200 mg/kg, po after 4 days; format: organism-based; design: dose 200 mg/kg, route oral; conditions: in vivo, 96 h; outline: as §4
Mus musculus [12] = assay: Toxicity against Swiss mouse at 400 mg/kg, po after 4 days; format: organism-based; design: dose 400 mg/kg, route oral; conditions: in vivo, 96 h; outline: as §4
Plasmodium falciparum [13] = assay: Antimalarial activity against chloroquine-resistant Plasmodium falciparum W2 gametocytes (stage 2 & 3); format: functional, organism-based
Outline: (§5)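 W2 gametocyte cultures treated with 50 mM N-acetyl-D-glucosamine for 3 or 5 days to remove asexual forms. Young (7-day) or old (13-day) cultures exposed to drug dilutions for 48 h. Giemsa thin films made and gametocytes counted per 6,000–10,000 erythrocytes. Mean of three independent experiments.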

Plasmodium falciparum [14] = assay: Antimalarial activity against chloroquine-resistant Plasmodium falciparum W2 gametocytes (stage 4 & 5); format: functional, organism-based; outline: as §5
Plasmodium falciparum [15] = assay: Antimalarial activity against chloroquine-resistant Plasmodium falciparum W2 asexual […]; format: functional, organism-based
[16] = tested on: Plasmodium vinckei petteri; assay: Antimalarial activity against Plasmodium vinckei petteri infected mice (Mus musculus) at 13 mg/kg/day, peroral administered 4 days after infection for 4 days; format: functional, organism-based
Outline: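 Established-infection test: mice infected with 10^6 P. vinckei petteri on day 0 and left untreated until day 4. Then dosed p.o. by gavage once daily in DMSO for 4 days (days 4–7). Thin blood smears taken daily before and after treatment, with follow-up for recrudescence to 60 days.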

[17] = Ratio of LD50 for Swiss mice (Mus musculus) to ED50 for Plasmodium vinckei petteri infected mice (Mus musculus); format: functional
Outline: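 Therapeutic index: LD50 (healthy Swiss mice, observed 60 days) divided by ED50 from the 4-day P. vinckei petteri suppressive test.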

Mus musculus [18] = assay: Mortality rate in Plasmodium vinckei petteri infected mice (Mus musculus) at 50 mg/kg, subcutaneously; format: functional, organism-based; design: dose 50 mg/kg; outline: as §3
[19] = Ratio of IC50 for HCT cells to IC50 for Plasmodium falciparum; format: functional
Plasmodium falciparum [20] = assay: Antimalarial activity against chloroquine-sensitive Plasmodium falciparum Nigeria; format: functional, organism-based, Nigerian; outline: as §1
[21] = Cytotoxicity against human HCT cells assessed as [3H]thymidine incorporation; format: cell-based
Outline: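 HCT human colorectal tumour cells grown with 10% fetal calf serum and harvested with 0.05% trypsin-EDTA. Plated at 15 × 10^3 cells/well with drug dilutions.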

[22] = tested on: Plasmodium yoelii nigeriensis; assay: Antimalarial activity against Plasmodium yoelii nigeriensis infected mice (Mus musculus) by oral dose; format: functional
Outline: (§6)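 Four-day suppressive test with P. yoelii nigeriensis: infected mice given drug once daily for four consecutive days p.o. or s.c. (DMSO vehicle, chloroquine in 0.9% NaCl). Parasitemia compared with untreated controls. Cure was defined as no parasites detected after 60 days, with CD50 taken as the dose curing 50% of mice.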

[23] = tested on: Plasmodium yoelii nigeriensis; assay: Antimalarial activity against Plasmodium yoelii nigeriensis infected subcutaneously dosed mice (Mus musculus); format: functional; outline: as §6
Plasmodium falciparum [24] = assay: Growth inhibition after 6 hrs in chloroquine-resistant Plasmodium falciparum FcB1; format: functional, organism-based; conditions: FcB1, 6 h
Outline: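 Plasmion-synchronized FcB1 parasites plated at ring stage and exposed to drug during successive 6-h windows of the erythrocytic cycle (one plate per period). Artemisinin tested at 7, 14, 28 nM; chloroquine at 120, 163, 232 nM; trioxaquine at 11.5, 23, 46 nM. Dilutions prepared daily.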

| SMILES | IC50 (Plasmodium falciparum [2]) [µM] | IC50 (Plasmodium falciparum [3]) [µM] | CD50 [4] [mg/kg/day] | CD90 [4] [mg/kg/day] | ED50 [4] [mg/kg/day] | ED90 [4] [mg/kg/day] | CD50 [5] [mg/kg/day] | CD90 [5] [mg/kg/day] | ED50 [5] [mg/kg/day] | ED90 [5] [mg/kg/day] | CD50 [6] [mg/kg/day] | CD90 [6] [mg/kg/day] | ED50 [6] [mg/kg/day] | ED90 [6] [mg/kg/day] | further results |
| --- | --- | --- | --- | --- | --- | --- | --- | --- | --- | --- | --- | --- | --- | --- | --- |
| CC(C)C1=C[C@H]2OC3(CCC(NCCNc4ccnc5cc(Cl)ccc45)CC3)OO[C@@]2(C)CC1.O=[N+]([O-])O (stereo partly specified) | 0.021 | 0.016 | 3 | 9 | 0.7 | 8 | 24 | 46 | 16 | 34 | 3 | 8 | 2 | 6 | IC50 (Plasmodium falciparum [1]): 0.025 µM; LD50 (Mus musculus [7]): 70 mg/kg/day; Activity (Mus musculus [8]): Non-toxic; Activity (Mus musculus [9]): Non-toxic |
| CC(C)C1=C[C@H]2OC3(CCC(NCCNc4ccnc5cc(Cl)ccc45)CC3)OO[C@@]2(C)CC1 (stereo partly specified) [listing 1 of 2 here] | – | – | 5 | 8 | 0.7 | 8 | 12 | 24 | 4 | 9 | 5 | 8 | 1.5 | 9 | Activity (Mus musculus [10]): Non-toxic; Activity (Mus musculus [11]): Non-toxic; Activity (Mus musculus [12]): Non-toxic |
| COc1cc(NC(C)CCCNC2CCC3(CC2)OO[C@@]2(C)CCC(C(C)C)=C[C@H]2O3)c2ncccc2c1 (stereo partly specified) | – | – | – | – | – | – | – | – | – | – | – | – | – | – | IC50 (Plasmodium falciparum [13]): 0.057 µM; IC50 (Plasmodium falciparum [14]): 0.046 µM; IC50 (Plasmodium falciparum [15]): 0.043 µM |
| CO[C@H]1O[C@@H]2O[C@@]3(C)CC[C@H]4[C@H](C)CC[C@@H]([C@H]1C)[C@@]24OO3 | – | – | – | – | 0.3 | 0.7 | – | – | – | – | – | – | – | – | – |
| CC(C)C1=C[C@H]2OC3(CCC(NCCNc4ccnc5cc(Cl)ccc45)CC3)OO[C@@]2(C)CC1 (stereo partly specified) [listing 2 of 2 here] | – | – | – | – | – | – | – | – | – | – | – | – | – | – | Activity [16]: Active; Ratio LD50/ED50 [17]: 100; Activity (Mus musculus [18]): inactive |
| CC(C)C1=C[C@H]2OC3(CCC(NCCNc4ccnc5cc(Cl)ccc45)CC3)OO[C@@]2(C)CC1 (stereo in doubt; form 1) | 0.049 | 0.029 | – | – | – | – | – | – | – | – | – | – | – | – | – |
| CC(C)C1=C[C@H]2OC3(CCC(NCCNc4ccnc5cc(Cl)ccc45)CC3)OO[C@@]2(C)CC1 (stereo in doubt; form 2) | 0.048 | 0.032 | – | – | – | – | – | – | – | – | – | – | – | – | – |
| CC(C)C1=C[C@H]2OC3(CCC(NCCNc4ccnc5cc(Cl)ccc45)CC3)OO[C@@]2(C)CC1 (stereo in doubt; form 3) | 0.047 | 0.023 | – | – | – | – | – | – | – | – | – | – | – | – | – |
| CC(C)C1=C[C@H]2OC3(CCC(NCCNc4ccnc5cc(Cl)ccc45)CC3)OO[C@@]2(C)CC1 (stereo in doubt; form 4) | 0.043 | 0.019 | – | – | – | – | – | – | – | – | – | – | – | – | – |
| CC(C)C1=C[C@H]2OC3(CCC(NCCNc4ccnc5cc(Cl)ccc45)CC3)OO[C@@]2(C)CC1.O=C(O)CC(O)(CC(=O)O)C(=O)O (stereo in doubt; form 5) | 0.005 | – | 12 | >20 | – | – | >25 | >25 | 17 | 23 | >10 | >10 | 2.8 | 8 | Ratio IC50 [19]: 130; IC50 (Plasmodium falciparum [20]): 0.023 µM; IC50 [21]: 3 µM; CD50 [22]: 22 mg/kg/day; CD90 [22]: 24 mg/kg/day; ED50 ([22]; Plasmodium yoelii, po): 15 mg/kg/day; ED90 ([22]; Plasmodium yoelii, po): 23 mg/kg/day; CD50 [23]: 3 mg/kg/day; CD90 [23]: 12 mg/kg/day; ED50 ([23]; Plasmodium yoelii, sc): 2 mg/kg/day; ED90 ([23]; Plasmodium yoelii, sc): 5 mg/kg/day; IC50 (Plasmodium falciparum [13]): 0.069 µM; IC50 (Plasmodium falciparum [14]): 0.067 µM; IC50 (Plasmodium falciparum [15]): 0.028 µM; LD50 (Mus musculus [7]): 70 mg/kg/day; IC50 (Plasmodium falciparum [24]): 0.018 µM |
